For the series, the system named is MS2 coat protein. The series is described as follows: apparent Kd, MS2 coat protein; higher = weaker binding; RNA-MaP array; FMN 200 µM where present. The essentials:
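Stalled E. coli RNA polymerase transcribed the designs on Illumina sequencing-chip clusters. SNAP-549-labelled MS2 coat protein was titrated from 0.7 or 1.5 nM, doubling to 3 µM, without and then with constant ligand, in 100 mM Tris-HCl pH 7.5, 80 mM KCl, 4 mM MgCl2, BSA, DTT, yeast tRNA and Tween-20. Per-cluster binding curves were fitted to green signal normalised to red-channel RNA signal and control-cluster median Fmax. The apparent Kd is the median of the filtered fits.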

Setting [1] is: designed as: OFF switch for flavin mononucleotide, no ligand.
Where [2] appears, read: ligand present: flavin mononucleotide, designed as: OFF switch for flavin mononucleotide.
The mark [3] stands for this setting: designed as: ON switch for flavin mononucleotide, no ligand.
Where [4] appears, read: ligand present: flavin mononucleotide, designed as: ON switch for flavin mononucleotide.

As a reminder, the apparent Kd is the concentration giving half-maximal binding under the conditions of the assay.

For the sequence “AUAAUGUGAGGAUAUAUGUAUCACGGUGAUACACCGUGAUGAUAGAAGGUACAUGAGGAUCACCCAUGUAGGGC”, the “apparent Kd” value runs as follows: under setting [1], 36.6 nM; under setting [2], 72.7 nM. Regarding “UUGGGUCGGGAGGAUAUUCGGGCUCAUGGGCUUGGAGAAGGCUCGACAUGAGGAUCACCCAUGUAAGUGUACUU”, the “apparent Kd” value runs as follows: under setting [1], 153 nM; under setting [2], 542 nM. Regarding “GCCGCGUUUCGCGCCUACAUGAGGAUCACCCAUGUUUGUGGGCAGGAUAUCGUCCGCUCUGCGGGCGAGAAGGGCUGUUGUGGU”, the “apparent Kd” value by setting is: under setting [3], 57.7 nM; under setting [4], 50 nM. The matching figures for “AAAAAACAUGAGGAUCACCCAUGUAAUACAACGUCAGGAUAUUGAUUUUAUUAUGUAUUGCAAGAAGGGACUUGUA”: 72.1 nM and 25.4 nM.

As to “AUUACAAUUGUAUACAUGAGGAUCACCCAUGUUAUAAGUCAUGAGGAUAUGGUAUUGUAGUUAUUCCAGAAGGCAUAUAGCUAA”, the “apparent Kd” value is 14.3 nM under setting [3] and 9.2 nM under setting [4]. As for “CCCUUUAGAGGAUAUACAUGAGGAUCACCCAUGUCUUGGGUCCGGCCUGAUCUGGUACGUAGAAGGCUGUUGGU”, the “apparent Kd” value was found to be 187 nM under setting [1] and 158 nM under setting [2]. Regarding “GUGAUCGACAUGAGGAUCACCCAUGUGGAUUCGUUGAGCGGCAGAAGGCGAUGUAGAAAAGAACUCGAGGAUAUGCACGUGUCA”, the “apparent Kd” value reads like this: under setting [3], 7.22 nM; under setting [4], 6.76 nM. Take “ACAUGAUAUGUAGGAUAUCACAACAUGAGUUUUAAAAUUGUAAUUUAGGAUUGAGAAGGACAUUUACAUGAGGAUCACCCAUGU”: the “apparent Kd” value was 18.6 nM under setting [1] and 14.7 nM under setting [2]. The matching figures for “CGCAUGUAAGGAUAUUAGUAGUAGUCAGAAUAGACUAUUACUGAGAAGGUACAUGAGGAUCACCCAUGUAAGCG”: 62.9 nM and 419 nM. The matching figures for “GUGAGGUCAGGAUAUGCAUGGCGGGACUUGCGUCGUGGCGUGCAGAAGGGACAUGAGGAUCACCCAUGUGGAGG”: 225 nM and 302 nM. The matching figures for “UGGACCGAGCUGUCGGUUGGCUGGCAGGAUAUGACAUGAGGAUCACCCAUGUGGGAUCUAAAUUGUCAGAAGGGCCGUUCUGGG”: 212 nM and 25.4 nM. For the sequence “UUAAUUAAUUAAGCGCAAGAUCACAUGAGGAUCACCCAUGUAUAGGAUAUCAGCUCGAUUAGAGCUGAGAAGGAUACAUAGCGC”, the “apparent Kd” value worked out at 203 nM under setting [1] and 568 nM under setting [2]. For “UGUCAUAUAUAGAAGGGUAGUAGGGUAUUACAUGAGGAUCACCCAUGUAUUAUAGGAUAUGUGUAUAGUUUUUAUUCAAGUAUA”, the “apparent Kd” value worked out at 22.8 nM under setting [1] and 17 nM under setting [2]. With “AAAACAUGAGGAUCACCCAUGUUUAGAUCGGUCGAUAGAGGUGAGGAUAUACUAAGUUAAGGCUGGUAGAAGGCACUGGGUACA”, the “apparent Kd” value runs as follows: under setting [3], 62.4 nM; under setting [4], 42 nM. Consider “CAGUACUGAGGAUAUACAUGAGGAUCACCCAUGUGUCUAAAGUAGGAUACUACUAUUAGUAGAAGGCAGUACUG”, for which the “apparent Kd” value is, setting by setting: under setting [1], 12.1 nM; under setting [2], 14.9 nM. For the sequence “UGCGUGGUCACAGGAUAUGCAGGAUGAACUUUAGCAGAAGGGUGAUCAAUCAGCUCAAAACCACAUGAGGAUCACCCAUGUCUA”, the “apparent Kd” value runs as follows: under setting [3], 31.9 nM; under setting [4], 92.9 nM.

On to “AAGAAGAACGUAGGAUAUCAAUGAGGAUCACCCUGAGAAGGACGUGAGGACAUGAGGAUCACCCAUGUGGAUCACCCAUGUCAU”, for which the “apparent Kd” value under setting [1] came to 168 nM and the “apparent Kd” value under setting [2] was determined as 130 nM. For the sequence “GGUCCUUCUGUUAGGAUAUGCUAUGGGCUUCCGCAGUAGAAGGAACAUGAGGAUCACCCAUGUCCGAUGCCGUA”, the “apparent Kd” value under setting [2] is 121 nM. “AGCUAGUCAGGAUAUACGAAAAUGUCCGAAGCUGAGAAGGGACAUGAGGAUCACCCAUGUAGAAGGGACUAGCA”: the “apparent Kd” value runs as follows: under setting [1], 102 nM; under setting [2], 264 nM.

Turning to “UAUUAGAUCCGAGGAUAUCCUUUUUUCUUACAUGAGGAUCACCCAUGUAAAGGGAUUGAGUUGUAGGAGAAGGCGGAUUUAGUU”, the “apparent Kd” value is, setting by setting: under setting [3], 33.4 nM; under setting [4], 15.1 nM. Consider “CUGAGGCUAGGAUAUACGUGAGGUUAGUUGCGAAGCGCUUGACAUGAGGAUCACCCAUGUAGAAGGAGCGGCUU”, for which the “apparent Kd” value is, setting by setting: under setting [1], 22.6 nM; under setting [2], 28.9 nM.

As for “UUGGACGUCGUAGGAUAUGUAGGAUAUUCCUACAUGAGGAUCACCCAUGUUGACAUGGAAGAAGGACAGCAGGACGAUGUCCAU”, the “apparent Kd” value under setting [3] came to 690 nM and the “apparent Kd” value under setting [4] amounted to 12.9 nM. As to “AAAGUUGGUAGGCCCUCGGAACAUGAGGAUCACCCAUGUAAGGAGGAUAUGCCCGGUACCCGCUGGUAGAAGGCCUUAUAAGAA”, the “apparent Kd” value is, setting by setting: under setting [1], 7.46 nM; under setting [2], 23.5 nM. The matching figures for “AUACUCAAUGAAGGAUAUCUCAGCAUAAACCUGAGAGAAGGUCAUUGUUACAUGAGGAUCACCCAUGUUGUAGUUAAUGGGUAA”: 504 nM and 573 nM.

For “CGAUAAAGGUGAGGAUAUGAGAAUAGAAAGAAAUCAGAAGGCACACAUGAGGAUCACCCAUGUGAGUUCUCGAGAUUACAUGGU”, the “apparent Kd” value runs as follows: under setting [1], 15.5 nM; under setting [2], 17.9 nM.

Take “AAUAACAGAGGAUAUACUAUUUUAUGUGUUUAUUGUUUUAAACAUGAGGAUCACCCAUGUAGAAGGCUGAUUAA”: the “apparent Kd” value came to 69.7 nM under setting [1] and 105 nM under setting [2].

Turning to “UCUGCUCGAGGAUAUACAUGAGGAUCACCCAUGUAUCCCAGAAGCAUGGCCUCAGGAUGUAGAAGGCGACGCUA”, the “apparent Kd” value under setting [1] is 14.1 nM and the “apparent Kd” value under setting [2] was 18.5 nM.

Consider “GUCCGGAGGGAGAAGGGCUAGGAGGUCCAGCUUAUGUGUGUUGCAACAUGAGGAUCACCCAUGUAGCAGGAUAUCCCUUGUACA”, for which the “apparent Kd” value runs as follows: under setting [1], 52.1 nM; under setting [2], 219 nM.

“AACAGCUCGUCAGGAUAUAUAUACUUAUAUUGUAUUUAUGUACAUGAGGAUCACCCAUGUUGUUAGUAGAAGGGACGAGCUGAA”: the “apparent Kd” value under setting [1] is 7.61 nM and the “apparent Kd” value under setting [2] stood at 7.16 nM. The matching figures for “ACUAGAUGAGGAUAUGCAUGUUUUCGUGUUCUUCUAGAUUAACAUGAGGAUCACCCAUGUAGAAGGCGUCAUUU”: 81 nM and 118 nM. For the sequence “AAUAUAGAGCUGGAAAUAAAACUCACAUGAGGAUCACCCAUGUAGGAUAUCAGCACGAUAAGUGCUGAGAAGGACAUCCAGCUC”, the “apparent Kd” value runs as follows: under setting [1], 15.2 nM; under setting [2], 15.2 nM. With “UCAAAGAGAUCGAAUGGGAGGCGUAAGGAUAUGCACAUGAGGAUCACCCAUGUCUACGAAAGUAGGCAGAAGGUACGCGGGAUU”, the “apparent Kd” value is 315 nM under setting [3] and 34.2 nM under setting [4]. For the sequence “GUUUAGUGAGGAUAUGUGGCAUCGAUCGAGCGCGGUCGGCUACAGAAGGCACAUGAGGAUCACCCAUGUUUCUC”, the “apparent Kd” value reads like this: under setting [1], 39.5 nM; under setting [2], 413 nM. As for “UCCUGACAUGAGGAUCACCCAUGUAAUUCCUGCCGAGGAUAUGGGCAACAAAGCGGUUGGCCAGAAGGCGGACAGC”, the “apparent Kd” value amounted to 252 nM under setting [3] and 150 nM under setting [4].

For “ACCCAACAUGAGGAUCACCCAUGUCAGGAUAUCCAUCUAUACUCGAAAGAGUAUAGAUGGAGAAGGGACAGAGG”, the “apparent Kd” value by setting is: under setting [1], 94.8 nM; under setting [2], 92.9 nM. The matching figures for “ACAAAUGGAGGAUAUACAUGAGGAUCACCCAUGUAUAUCCUACAUAUGUGAUAAUAAUGUAGAAGGCCAUUUGA”: 11.6 nM and 11.4 nM. Turning to “UUUAUGGGACAGAAGGGCAUUUACAUGAGGAUCACCCAUGUUCAUCAUUGCAGGAUAUGUAUAACAUGAGGAUCACCUAUGUAC”, the “apparent Kd” value turned out to be 604 nM under setting [3] and 106 nM under setting [4]. As for “AGUAACAGAGGAUAUACUAUUUUAUGUGUUUGUUGUUUUAAACAUGAGGAUCACCCAUGUAGAAGGCUGAAUAA”, the “apparent Kd” value by setting is: under setting [1], 21.4 nM; under setting [2], 24.1 nM. On to “UCGUUUAUACAAGGAUAUCAAUUAUAGCUAAAUUUAACAUGAGGAUCACCCAUGUAACUAUGGAGUGAGAAGGUGUAAUGACUU”, for which the “apparent Kd” value reads like this: under setting [3], 401 nM; under setting [4], 251 nM. As for “CAGCGAUAGCUGAACAAUCUAUCUGAGGAUAUUCAUAAAACAUGAGGAUCACCCAUGUAAAAUUGGGAGAAGGCAGAUAGAUUG”, the “apparent Kd” value stood at 12.6 nM under setting [3] and 4.69 nM under setting [4]. “UUAAACGCAGGAUAUACAUUUUUUUUAUUAUCCUCAUAAAUACAUGAGGAUCACCCAUGUAGAAGGGCGAAAUU”: the “apparent Kd” value was found to be 239 nM under setting [1] and 210 nM under setting [2]. The matching figures for “UCUUAUUGAGGAUAUACAUUAAUUUACAUGAGGAUCACCCAUGUUCUUCAAUGUAUAUAUGUAGAAGGCAGAAGAA”: 18.5 nM and 42 nM. The matching figures for “UCUCGCUGGCGAGGAUAUCCUGUGCGGUUCCGGCUCGUGUCUGUUACAUGAGGAUCACCCAUGUGGGAGAAGGUGCCUGUGGCU”: 32.7 nM and 32.6 nM. The matching figures for “CCGAAUAUGCAGGAUAUCGUAUCGGAAACGAUACGAGAAGGGCAAACAUGAGGAUCACCCAUGUUCCUUAACGG”: 18.6 nM and 20.2 nM.

On to “UUUUUACAUGAGGAUCACCCAUGUCAGGAUAUCAUUAUAUUUUAUUAUUUUAUUUAUAUGAGAAGGGACUAUUA”, for which the “apparent Kd” value was found to be 87.7 nM under setting [1] and 60.1 nM under setting [2]. The matching figures for “UGUCGGAGCAGAGGAUAUUACAUGAGGAUCACCCAUGUAAGAACCAAUAGCUGGAAACAGCAAUGUAAGAAGGCUGCUCCGACA”: 5.27 nM and 15.9 nM. With “AAGCUGUCAGGAUAUCGUUAAUUUAGUUGUUUGUAUUAGUUCGAGAAGGGACAUGAGGAUCACCCAUGUAUAUA”, the “apparent Kd” value came to 37.8 nM under setting [1] and 76.8 nM under setting [2].

As to “CUUAUGUGAGGAUAUGGUGUUGGCCACAGGAAAAAGAUUCUCCAGAAGGCACAUGAGGAUCACCCAUGUAGUGA”, the “apparent Kd” value stood at 51.3 nM under setting [1] and 120 nM under setting [2]. The matching figures for “CGCCUGUGAGGAUAUCCAUCUGGAUCAGACUAGAUCCUGAUGGAGAAGGCACAUGAGGAUCACCCAUGUCGGCG”: 23.1 nM and 22.4 nM.

The values above are taken from the EternaBench riboswitch data.
